Screening results as filed in PubChem.
PREPL inhibitor = PREPL enzyme inhibitors, primary screen, biochemical, fluorescence polarization; recombinant PREPL, fluorescence polarization activity-based probe; inhibition, % at 5.96 µM; hit rate 0.68% among 320,000; AID 2751, 2010; in the data active means inhibition above about 43%
Target sequence (Q4J6C6 whole entry, looked up): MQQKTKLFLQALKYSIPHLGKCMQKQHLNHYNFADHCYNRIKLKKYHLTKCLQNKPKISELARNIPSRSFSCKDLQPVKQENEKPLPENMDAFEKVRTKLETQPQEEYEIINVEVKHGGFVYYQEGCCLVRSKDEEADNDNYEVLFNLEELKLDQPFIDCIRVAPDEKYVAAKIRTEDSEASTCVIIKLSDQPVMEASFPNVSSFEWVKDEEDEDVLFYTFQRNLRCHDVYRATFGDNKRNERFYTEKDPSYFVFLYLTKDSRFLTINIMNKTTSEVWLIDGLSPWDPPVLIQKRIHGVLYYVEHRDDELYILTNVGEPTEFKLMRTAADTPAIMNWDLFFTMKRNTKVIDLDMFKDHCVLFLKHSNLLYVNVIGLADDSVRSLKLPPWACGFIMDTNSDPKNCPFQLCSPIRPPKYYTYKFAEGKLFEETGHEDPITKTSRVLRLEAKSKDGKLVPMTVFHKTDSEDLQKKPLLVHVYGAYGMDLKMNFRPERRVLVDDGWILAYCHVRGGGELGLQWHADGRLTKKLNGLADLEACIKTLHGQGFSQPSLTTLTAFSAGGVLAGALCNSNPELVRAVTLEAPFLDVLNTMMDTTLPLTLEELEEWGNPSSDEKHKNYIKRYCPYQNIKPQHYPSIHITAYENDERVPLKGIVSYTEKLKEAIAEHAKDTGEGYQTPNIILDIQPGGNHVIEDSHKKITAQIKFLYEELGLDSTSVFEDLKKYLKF
Tb MetRS inh = T. brucei MetRS inhibitors, primary screen, biochemical, luminescence; AID 624268, 2012; hit rate 0.4% among 360,000; purified T. brucei MetRS, ATP depletion, Kinase-Glo luminescence; inhibition, % at 11.9 µM;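 active means inhibition above a per-plate cutoff of the control wells' mean inhibition plus 3 SD, cut at about 5.5% in these data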
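Material – parasite MetRS enzyme · Medium – HEPES-MgCl2-KCl buffer plus DTT, spermine, BSA, pyrophosphatase · Reagent – ATP, methionine and E. coli bulk tRNA substrates · Times – 15 min enzyme-compound preincubation, 2 h reaction, 10 min detection, 25 °C · Measured by – luminescence of leftover ATP · Evaluation – percent inhibition relative to median high and low control wells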
MT1-MMP act inh = blockers of MT1-MMP proenzyme processing, primary screen, HT1080 RFP-PRO-GFP cells, GFP/RFP fluorescence; Matrix metalloproteinase-14 (Homo sapiens), P50281; GFP/RFP ratio fluorescence, overnight; percent of plate control window, DMSO zero; GFP/RFP ratio change, % at 20 µM; hit rate 0.061% among 360,000; AID 651647, 2012;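 active means GFP/RFP ratio change of at least 30% with cell ATP level not reduced by more than half and red fluorescence within 50% of control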
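Assay system: HT1080 RFP-PRO-GFP cells | Dosing: 20 µM single dose, 1% DMSO | Incubation: Cells overnight before dosing, compound overnight, 37 °C, 5% CO2 | Evaluation: GFP/RFP fluorescence ratio | Control set: DMSO-only wells and HT1080 RFP-L50D-GFP cell wells as references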
hiPSC survival = enhancers of single-cell hiPSC survival, primary screen, ATPlite luminescence; 100% = ROCK inhibitor wells, 0% = DMSO; hit rate 0.044% among 360,000; survival enhancement, % at 20 µM; AID 602274, 2012; in the data active means survival enhancement above about 18%;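 further: cells exposed to compounds for 16 hours before the ATP read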
E coli Lon inh = inhibitors of E. coli Lon protease, primary screen, biochemical, fluorescence polarization; P0A9M0; hit rate 0.42% among 360,000; inhibition, % at 7.94 µM; AID 602123, 2011; purified E. coli Lon protease; in the data active means inhibition above about 13%, passing the limit was not always enough
SKN-1 block = suppressors of acrylamide-induced Pgst-4::GFP reporter in worms, primary screen, SKN-1 inhibitor project, whole organism, uHTS, GFP/RFP fluorescence ratio, strain VP596; hit rate 0.49% among 360,000; AID 624304, 2012; C. elegans VP596 Pgst-4::GFP/RFP ratio, 24 h; inhibition, % at 21.8 µM;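 active means interference check ratio from 0.5 to 1.5 plus GFP to RFP signal ratio inhibition reaching or exceeding a fixed threshold, cut at about 30% in these data, passing the limit was not always enough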
A number is an active result. Hits are enriched below; roughly 1.8% of the tested compounds scored in any of these assays.

How did CC(C)c1ccc(C(=O)Nc2ccc(CN3CCOCC3)cc2)cc1 do in these assays?
PREPL inhibitor: inactive; Tb MetRS inh: inactive; MT1-MMP act inh: inactive; hiPSC survival: inactive; E coli Lon inh: inactive; SKN-1 block: 70

What do the screens show for `COc1ccc(CN2CCNC(=O)C2CC(=O)NCCSc2nccn2C)cc1OC` (centres undefined)?
PREPL inhibitor: inactive; Tb MetRS inh: inactive; MT1-MMP act inh: inactive; hiPSC survival: inactive; E coli Lon inh: inactive; SKN-1 block: inactive

Results for CCOC(=O)C1=C(CSc2nc(-c3ccccc3)ccc2C#N)OC(N)=C(C#N)C1c1ccccc1 (centres undefined) ?
PREPL inhibitor: inactive; Tb MetRS inh: inactive; MT1-MMP act inh: inactive; hiPSC survival: inactive; E coli Lon inh: inactive; SKN-1 block: 37.4

How did COc1ccccc1C(=O)Nc1ccc2c(c1)nc(CCNC(C)=O)n2C do in these assays?
PREPL inhibitor: inactive; Tb MetRS inh: inactive; MT1-MMP act inh: inactive; hiPSC survival: inactive; E coli Lon inh: inactive; SKN-1 block: inactive

How did Cc1ccc2nc(NC(=S)NC(=O)c3ccco3)sc2c1 do in these assays?
PREPL inhibitor: inactive; Tb MetRS inh: inactive; MT1-MMP act inh: inactive; hiPSC survival: inactive; E coli Lon inh: inactive; SKN-1 block: inactive

How did O=C(COC(=O)[C@@H]1CCCN1C(=O)c1cccs1)NCCc1ccccc1 do in these assays?
PREPL inhibitor: inactive; Tb MetRS inh: inactive; MT1-MMP act inh: inactive; hiPSC survival: inactive; E coli Lon inh: inactive; SKN-1 block: 36

How did COc1cc2c(cc1OC)/C(=C/C(=O)OCc1ccccc1)OC2 do in these assays?
Tb MetRS inh: inactive; MT1-MMP act inh: inactive; SKN-1 block: inactive

How did Fc1ccc(C2=CC(c3ccc(Br)o3)n3ncnc3N2)cc1 (centres undefined) do in these assays?
PREPL inhibitor: inactive; Tb MetRS inh: inactive; MT1-MMP act inh: inactive; hiPSC survival: inactive; E coli Lon inh: 136.7; SKN-1 block: inactive

How did CCOc1ccc(CNc2ccc(N3CCN(Cc4ccccc4)CC3)cc2)cc1 do in these assays?
PREPL inhibitor: inactive; Tb MetRS inh: inactive; MT1-MMP act inh: inactive; hiPSC survival: inactive; E coli Lon inh: inactive; SKN-1 block: inactive

What do the screens show for `Clc1ccc(-c2nc3cc(CN4CCCCC4)ccc3o2)cc1`?
Tb MetRS inh: inactive; MT1-MMP act inh: inactive; hiPSC survival: inactive; E coli Lon inh: inactive; SKN-1 block: 77

What do the screens show for `O=C1COc2ccc(C(=O)COC(=O)CCSc3ccc(Cl)cc3)cc2N1`?
PREPL inhibitor: inactive; Tb MetRS inh: inactive; MT1-MMP act inh: inactive; hiPSC survival: inactive; E coli Lon inh: inactive; SKN-1 block: inactive

What do the screens show for `Cc1ccc(C(=O)NC(O)C(Cl)Cl)cc1` (centres undefined)?
PREPL inhibitor: inactive; Tb MetRS inh: inactive; MT1-MMP act inh: inactive; hiPSC survival: inactive; E coli Lon inh: inactive; SKN-1 block: inactive

What do the screens show for `CCc1ccc(C(=O)Nc2ccc3nc(C)ccc3c2)cc1`?
PREPL inhibitor: inactive; Tb MetRS inh: inactive; MT1-MMP act inh: inactive; hiPSC survival: inactive; E coli Lon inh: inactive; SKN-1 block: 44

What do the screens show for `O=C1CC(c2ccccc2)CC2=C1C(c1ccccn1)Nc1ccccc1N2` (centres undefined)?
PREPL inhibitor: inactive; Tb MetRS inh: inactive; MT1-MMP act inh: inactive; hiPSC survival: inactive; E coli Lon inh: inactive; SKN-1 block: inactive

Results for CCOC(=O)C(C)C1(O)c2ccccc2-c2ncccc21 (centres undefined) ?
PREPL inhibitor: inactive; Tb MetRS inh: inactive; MT1-MMP act inh: inactive; hiPSC survival: inactive; E coli Lon inh: inactive; SKN-1 block: 37.2

Results for CC(C)c1[nH]nc2c1C(c1ccc(OC(=O)c3ccco3)cc1)C(C#N)=C(N)O2 (centres undefined) ?
PREPL inhibitor: 60.1; Tb MetRS inh: inactive; MT1-MMP act inh: inactive; hiPSC survival: inactive; E coli Lon inh: inactive; SKN-1 block: inactive

What do the screens show for `Brc1ccc(CSc2nnc(-c3cccnc3)o2)cc1`?
PREPL inhibitor: inactive; Tb MetRS inh: inactive; MT1-MMP act inh: inactive; hiPSC survival: inactive; E coli Lon inh: inactive; SKN-1 block: 43.3

Results for Cc1nc2ccccc2nc1OCc1cccc(Cl)c1 ?
PREPL inhibitor: inactive; Tb MetRS inh: inactive; MT1-MMP act inh: inactive; hiPSC survival: inactive; E coli Lon inh: inactive; SKN-1 block: inactive

Results for CCC1(C)Cc2c(C#N)c(N)sc(=S)c2CO1 (centres undefined) ?
PREPL inhibitor: inactive; Tb MetRS inh: inactive; MT1-MMP act inh: inactive; hiPSC survival: inactive; E coli Lon inh: inactive; SKN-1 block: 46

Results for Cc1ccc(C(=O)/C=C\C(=O)c2ccc(C)cc2)cc1 ?
PREPL inhibitor: inactive; Tb MetRS inh: inactive; MT1-MMP act inh: inactive; hiPSC survival: inactive; E coli Lon inh: inactive; SKN-1 block: inactive

How did CC1(C(=O)Nc2ccccc2)CCN1C(=O)CCc1ccc(Cl)cc1Cl (centres undefined) do in these assays?
Tb MetRS inh: inactive; MT1-MMP act inh: inactive; hiPSC survival: inactive; E coli Lon inh: inactive; SKN-1 block: inactive

Results for O=C(COc1ncnc2ccc(Br)cc12)N1CCOCC1 ?
PREPL inhibitor: inactive; Tb MetRS inh: inactive; MT1-MMP act inh: inactive; hiPSC survival: inactive; E coli Lon inh: inactive; SKN-1 block: inactive

What do the screens show for `O=C(NCc1ccccc1)c1cccc(COc2ccc3c(c2)CCC3)c1`?
PREPL inhibitor: inactive; Tb MetRS inh: inactive; MT1-MMP act inh: inactive; hiPSC survival: inactive; E coli Lon inh: inactive; SKN-1 block: inactive

What do the screens show for `CCOC(=O)c1c(C)oc2c1c(C=NC1CCS(=O)(=O)C1)c(O)c1ccccc12` (centres undefined)?
PREPL inhibitor: inactive; Tb MetRS inh: inactive; MT1-MMP act inh: inactive; hiPSC survival: inactive; E coli Lon inh: inactive; SKN-1 block: inactive

Results for O=C(Nc1ccc(OC(F)F)c(Cl)c1)c1ccccn1 ?
PREPL inhibitor: inactive; Tb MetRS inh: inactive; MT1-MMP act inh: inactive; hiPSC survival: inactive; E coli Lon inh: inactive; SKN-1 block: 59

What do the screens show for `CCOc1ccc2nc(N=NC3=C(O)CC(C)(C)CC3=O)sc2c1`?
PREPL inhibitor: inactive; Tb MetRS inh: inactive; MT1-MMP act inh: inactive; hiPSC survival: inactive; E coli Lon inh: inactive; SKN-1 block: 35.3

Results for O=C(Nc1nc2c(ccc3ccccc32)s1)c1ccco1 ?
PREPL inhibitor: inactive; Tb MetRS inh: inactive; MT1-MMP act inh: inactive; hiPSC survival: inactive; E coli Lon inh: inactive; SKN-1 block: 81
